From ChEMBL document CHEMBL4138284, “Biomimetic Stereoselective Sulfa-Michael Addition Leads to Platensimycin and Platencin Sulfur Analogues against Methicillin-Resistant Staphylococcus aureus” (J Nat Prod, 2018)
Values after ≈ are worked out from the molar mass of the structure shown.

Experiments:
Assay type in all cases: functional
Staphylococcus aureus [1] = assay: Antibacterial activity against methicillin-resistant Staphylococcus aureus isolate 6 incubated overnight by agar dilution method
Summary of the method: (§1)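 MIC by agar dilution. Strains were grown overnight in LB broth and diluted, then about 10^4 CFU (2 μL spots) were spotted onto LB agar plates containing test compound at 0.5 to 8 μg mL−1 agar. Plates were incubated overnight at 37 °C and inspected for growth. Clinical MSSA and MRSA isolates came from local hospitals.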

Staphylococcus aureus [2] = assay: Antibacterial activity against methicillin-resistant Staphylococcus aureus isolate 8 incubated overnight by agar dilution method; summary of the method: as §1
Staphylococcus aureus [3] = assay: Antibacterial activity against methicillin-resistant Staphylococcus aureus isolate 11 incubated overnight by agar dilution method; summary of the method: as §1
Staphylococcus aureus [4] = assay: Antibacterial activity against methicillin-resistant Staphylococcus aureus isolate 10 incubated overnight by agar dilution method; summary of the method: as §1
Staphylococcus aureus [5] = assay: Antibacterial activity against methicillin-sensitive Staphylococcus aureus isolate 3 incubated overnight by agar dilution method; summary of the method: as §1
Staphylococcus aureus [6] = assay: Antibacterial activity against methicillin-resistant Staphylococcus aureus isolate 5 incubated overnight by agar dilution method; summary of the method: as §1
Staphylococcus aureus [7] = assay: Antibacterial activity against methicillin-sensitive Staphylococcus aureus isolate 4 incubated overnight by agar dilution method; summary of the method: as §1
Staphylococcus aureus [8] = assay: Antibacterial activity against Staphylococcus aureus ATCC 29213 incubated overnight by agar dilution method; summary of the method: as §1
Staphylococcus aureus [9] = assay: Antibacterial activity against methicillin-sensitive Staphylococcus aureus isolate 1 incubated overnight by agar dilution method; summary of the method: as §1
Staphylococcus aureus [10] = assay: Antibacterial activity against methicillin-resistant Staphylococcus aureus isolate 9 incubated overnight by agar dilution method; summary of the method: as §1
Staphylococcus aureus [11] = assay: Antibacterial activity against methicillin-resistant Staphylococcus aureus isolate 7 incubated overnight by agar dilution method; summary of the method: as §1
Staphylococcus aureus [12] = assay: Antibacterial activity against methicillin-sensitive Staphylococcus aureus isolate 2 incubated overnight by agar dilution method; summary of the method: as §1

`C[C@]12C[C@@]34C=CC(=O)[C@@](C)(CCC(=O)Nc5c(O)ccc(C(=O)O)c5O)[C@@H]3[C@H](C[C@@H]1C4)O2` was tested, and the MIC (Staphylococcus aureus [1]) was 1 µg/mL (≈ 2.27 µM), the MIC (Staphylococcus aureus [2]) was 1 µg/mL (≈ 2.27 µM) and the MIC (Staphylococcus aureus [3]) was 1 µg/mL (≈ 2.27 µM). For the same compound, the MIC (Staphylococcus aureus [4]) was 0.5 µg/mL (≈ 1.13 µM), the MIC (Staphylococcus aureus [5]) was 0.5 µg/mL (≈ 1.13 µM) and the MIC (Staphylococcus aureus [6]) was 1 µg/mL (≈ 2.27 µM). The MIC (Staphylococcus aureus [7]) was 0.5 µg/mL (≈ 1.13 µM), the MIC (Staphylococcus aureus [8]) was 1 µg/mL (≈ 2.27 µM) and the MIC (Staphylococcus aureus [9]) was 0.5 µg/mL (≈ 1.13 µM). For the same compound, the MIC (Staphylococcus aureus [10]) was 1 µg/mL (≈ 2.27 µM), the MIC (Staphylococcus aureus [11]) was 1 µg/mL (≈ 2.27 µM) and the MIC (Staphylococcus aureus [12]) was 0.5 µg/mL (≈ 1.13 µM).

Compound `C[C@]12C[C@]34C[C@@H]1C[C@H](O2)[C@H]3[C@](C)(CCC(=O)Nc1c(O)ccc(C(=O)O)c1O)C(=O)C[C@@H]4SC(=O)c1cc(F)cc(F)c1` has an MIC (Staphylococcus aureus [1]) of 1 µg/mL (≈ 1.62 µM), an MIC (Staphylococcus aureus [2]) of 2 µg/mL (≈ 3.25 µM) and an MIC (Staphylococcus aureus [4]) of 2 µg/mL (≈ 3.25 µM). For the same compound, the MIC (Staphylococcus aureus [5]) was 2 µg/mL (≈ 3.25 µM), the MIC (Staphylococcus aureus [6]) was 2 µg/mL (≈ 3.25 µM) and the MIC (Staphylococcus aureus [7]) was 2 µg/mL (≈ 3.25 µM). The MIC (Staphylococcus aureus [8]) was 2 µg/mL (≈ 3.25 µM), the MIC (Staphylococcus aureus [9]) was 1 µg/mL (≈ 1.62 µM) and the MIC (Staphylococcus aureus [10]) was 2 µg/mL (≈ 3.25 µM). It also gave an MIC (Staphylococcus aureus [11]) of 2 µg/mL (≈ 3.25 µM) and an MIC (Staphylococcus aureus [12]) of 1 µg/mL (≈ 1.62 µM).

With `C[C@]12C[C@]34C[C@@H]1C[C@H](O2)[C@H]3[C@](C)(CCC(=O)Nc1c(O)ccc(C(=O)O)c1O)C(=O)C[C@@H]4SC(=O)Cc1ccc(F)cc1` the MIC (Staphylococcus aureus [1]) was 2 µg/mL (≈ 3.27 µM), the MIC (Staphylococcus aureus [2]) was 2 µg/mL (≈ 3.27 µM) and the MIC (Staphylococcus aureus [3]) was 4 µg/mL (≈ 6.54 µM). It also gave an MIC (Staphylococcus aureus [4]) of 2 µg/mL (≈ 3.27 µM), an MIC (Staphylococcus aureus [5]) of 2 µg/mL (≈ 3.27 µM) and an MIC (Staphylococcus aureus [6]) of 2 µg/mL (≈ 3.27 µM). It also gave an MIC (Staphylococcus aureus [7]) of 1 µg/mL (≈ 1.63 µM), an MIC (Staphylococcus aureus [8]) of 2 µg/mL (≈ 3.27 µM) and an MIC (Staphylococcus aureus [9]) of 2 µg/mL (≈ 3.27 µM). The MIC (Staphylococcus aureus [10]) was 2 µg/mL (≈ 3.27 µM), the MIC (Staphylococcus aureus [11]) was 4 µg/mL (≈ 6.54 µM) and the MIC (Staphylococcus aureus [12]) was 1 µg/mL (≈ 1.63 µM).

`C[C@]12C[C@]34C[C@@H]1C[C@H](O2)[C@H]3[C@](C)(CCC(=O)Nc1c(O)ccc(C(=O)O)c1O)C(=O)C[C@@H]4SC(=O)c1ccccc1F` gave an MIC (Staphylococcus aureus [1]) of 1 µg/mL (≈ 1.67 µM), an MIC (Staphylococcus aureus [2]) of 1 µg/mL (≈ 1.67 µM) and an MIC (Staphylococcus aureus [3]) of 2 µg/mL (≈ 3.35 µM). For the same compound, the MIC (Staphylococcus aureus [4]) was 1 µg/mL (≈ 1.67 µM), the MIC (Staphylococcus aureus [5]) was 1 µg/mL (≈ 1.67 µM) and the MIC (Staphylococcus aureus [6]) was 2 µg/mL (≈ 3.35 µM). It also gave an MIC (Staphylococcus aureus [7]) of 1 µg/mL (≈ 1.67 µM), an MIC (Staphylococcus aureus [8]) of 1 µg/mL (≈ 1.67 µM) and an MIC (Staphylococcus aureus [9]) of 1 µg/mL (≈ 1.67 µM). For the same compound, the MIC (Staphylococcus aureus [10]) was 1 µg/mL (≈ 1.67 µM), the MIC (Staphylococcus aureus [11]) was 2 µg/mL (≈ 3.35 µM) and the MIC (Staphylococcus aureus [12]) was 1 µg/mL (≈ 1.67 µM).

Compound `C[C@]12C[C@]34C[C@@H]1C[C@H](O2)[C@H]3[C@](C)(CCC(=O)Nc1c(O)ccc(C(=O)O)c1O)C(=O)C[C@@H]4SC(=O)c1ccc([N+](=O)[O-])cc1` has an MIC (Staphylococcus aureus [1]) of 1 µg/mL (≈ 1.6 µM), an MIC (Staphylococcus aureus [2]) of 1 µg/mL (≈ 1.6 µM) and an MIC (Staphylococcus aureus [3]) of 8 µg/mL (≈ 12.8 µM). It also gave an MIC (Staphylococcus aureus [4]) of 1 µg/mL (≈ 1.6 µM), an MIC (Staphylococcus aureus [5]) of 1 µg/mL (≈ 1.6 µM) and an MIC (Staphylococcus aureus [6]) of 2 µg/mL (≈ 3.2 µM). The MIC (Staphylococcus aureus [7]) was 1 µg/mL (≈ 1.6 µM), the MIC (Staphylococcus aureus [8]) was 1 µg/mL (≈ 1.6 µM) and the MIC (Staphylococcus aureus [9]) was 1 µg/mL (≈ 1.6 µM). It also gave an MIC (Staphylococcus aureus [10]) of 1 µg/mL (≈ 1.6 µM), an MIC (Staphylococcus aureus [11]) of 2 µg/mL (≈ 3.2 µM) and an MIC (Staphylococcus aureus [12]) of 1 µg/mL (≈ 1.6 µM).

Compound `C[C@]12C[C@]34C[C@@H]1C[C@H](O2)[C@H]3[C@](C)(CCC(=O)Nc1c(O)ccc(C(=O)O)c1O)C(=O)C[C@@H]4SC(=O)c1cccc(C(F)(F)F)c1` has an MIC (Staphylococcus aureus [1]) of 1 µg/mL (≈ 1.54 µM), an MIC (Staphylococcus aureus [2]) of 1 µg/mL (≈ 1.54 µM) and an MIC (Staphylococcus aureus [3]) of 2 µg/mL (≈ 3.09 µM). It also gave an MIC (Staphylococcus aureus [4]) of 1 µg/mL (≈ 1.54 µM), an MIC (Staphylococcus aureus [5]) of 1 µg/mL (≈ 1.54 µM) and an MIC (Staphylococcus aureus [6]) of 1 µg/mL (≈ 1.54 µM). The MIC (Staphylococcus aureus [7]) was 0.5 µg/mL (≈ 0.772 µM), the MIC (Staphylococcus aureus [8]) was 2 µg/mL (≈ 3.09 µM) and the MIC (Staphylococcus aureus [9]) was 1 µg/mL (≈ 1.54 µM). The MIC (Staphylococcus aureus [10]) was 1 µg/mL (≈ 1.54 µM), the MIC (Staphylococcus aureus [11]) was 2 µg/mL (≈ 3.09 µM) and the MIC (Staphylococcus aureus [12]) was 1 µg/mL (≈ 1.54 µM).

Work on `C[C@]12C[C@]34C[C@@H]1C[C@H](O2)[C@H]3[C@](C)(CCC(=O)Nc1c(O)ccc(C(=O)O)c1O)C(=O)C[C@@H]4SC(=O)c1ccc(F)cc1` yielded an MIC (Staphylococcus aureus [1]) of 1 µg/mL (≈ 1.67 µM), an MIC (Staphylococcus aureus [2]) of 2 µg/mL (≈ 3.35 µM) and an MIC (Staphylococcus aureus [3]) of 2 µg/mL (≈ 3.35 µM). The MIC (Staphylococcus aureus [4]) was 1 µg/mL (≈ 1.67 µM), the MIC (Staphylococcus aureus [5]) was 1 µg/mL (≈ 1.67 µM) and the MIC (Staphylococcus aureus [6]) was 2 µg/mL (≈ 3.35 µM). The MIC (Staphylococcus aureus [7]) was 1 µg/mL (≈ 1.67 µM), the MIC (Staphylococcus aureus [8]) was 1 µg/mL (≈ 1.67 µM) and the MIC (Staphylococcus aureus [9]) was 1 µg/mL (≈ 1.67 µM). It also gave an MIC (Staphylococcus aureus [10]) of 1 µg/mL (≈ 1.67 µM), an MIC (Staphylococcus aureus [11]) of 1 µg/mL (≈ 1.67 µM) and an MIC (Staphylococcus aureus [12]) of 1 µg/mL (≈ 1.67 µM).

Compound `Cc1ccc(C(=O)S[C@H]2CC(=O)[C@@](C)(CCC(=O)Nc3c(O)ccc(C(=O)O)c3O)[C@@H]3[C@@H]4C[C@H]5C[C@]23C[C@]5(C)O4)cc1` has an MIC (Staphylococcus aureus [1]) of 1 µg/mL (≈ 1.68 µM), an MIC (Staphylococcus aureus [2]) of 1 µg/mL (≈ 1.68 µM) and an MIC (Staphylococcus aureus [3]) of 2 µg/mL (≈ 3.37 µM). For the same compound, the MIC (Staphylococcus aureus [4]) was 1 µg/mL (≈ 1.68 µM), the MIC (Staphylococcus aureus [5]) was 1 µg/mL (≈ 1.68 µM) and the MIC (Staphylococcus aureus [6]) was 2 µg/mL (≈ 3.37 µM). The MIC (Staphylococcus aureus [7]) was 1 µg/mL (≈ 1.68 µM), the MIC (Staphylococcus aureus [8]) was 1 µg/mL (≈ 1.68 µM) and the MIC (Staphylococcus aureus [9]) was 1 µg/mL (≈ 1.68 µM). The MIC (Staphylococcus aureus [10]) was 1 µg/mL (≈ 1.68 µM), the MIC (Staphylococcus aureus [11]) was 2 µg/mL (≈ 3.37 µM) and the MIC (Staphylococcus aureus [12]) was 1 µg/mL (≈ 1.68 µM).

Compound `C[C@]12C[C@]34C[C@@H]1C[C@H](O2)[C@H]3[C@](C)(CCC(=O)Nc1c(O)ccc(C(=O)O)c1O)C(=O)C[C@@H]4SC(=O)c1cc(C(F)(F)F)cc(C(F)(F)F)c1` has an MIC (Staphylococcus aureus [1]) of 1 µg/mL (≈ 1.4 µM), an MIC (Staphylococcus aureus [2]) of 1 µg/mL (≈ 1.4 µM) and an MIC (Staphylococcus aureus [4]) of 1 µg/mL (≈ 1.4 µM). For the same compound, the MIC (Staphylococcus aureus [5]) was 1 µg/mL (≈ 1.4 µM), the MIC (Staphylococcus aureus [6]) was 1 µg/mL (≈ 1.4 µM) and the MIC (Staphylococcus aureus [7]) was 1 µg/mL (≈ 1.4 µM). It also gave an MIC (Staphylococcus aureus [8]) of 1 µg/mL (≈ 1.4 µM), an MIC (Staphylococcus aureus [9]) of 1 µg/mL (≈ 1.4 µM) and an MIC (Staphylococcus aureus [10]) of 1 µg/mL (≈ 1.4 µM). For the same compound, the MIC (Staphylococcus aureus [11]) was 2 µg/mL (≈ 2.79 µM) and the MIC (Staphylococcus aureus [12]) was 1 µg/mL (≈ 1.4 µM).

`C[C@]12C[C@]34C[C@@H]1C[C@H](O2)[C@H]3[C@](C)(CCC(=O)Nc1c(O)ccc(C(=O)O)c1O)C(=O)C[C@@H]4SC(=O)c1cccs1` gave an MIC (Staphylococcus aureus [1]) of 2 µg/mL (≈ 3.41 µM), an MIC (Staphylococcus aureus [2]) of 2 µg/mL (≈ 3.41 µM) and an MIC (Staphylococcus aureus [3]) of 1 µg/mL (≈ 1.71 µM). For the same compound, the MIC (Staphylococcus aureus [4]) was 1 µg/mL (≈ 1.71 µM), the MIC (Staphylococcus aureus [5]) was 1 µg/mL (≈ 1.71 µM) and the MIC (Staphylococcus aureus [6]) was 2 µg/mL (≈ 3.41 µM). It also gave an MIC (Staphylococcus aureus [7]) of 1 µg/mL (≈ 1.71 µM), an MIC (Staphylococcus aureus [8]) of 2 µg/mL (≈ 3.41 µM) and an MIC (Staphylococcus aureus [9]) of 1 µg/mL (≈ 1.71 µM). For the same compound, the MIC (Staphylococcus aureus [10]) was 1 µg/mL (≈ 1.71 µM), the MIC (Staphylococcus aureus [11]) was 8 µg/mL (≈ 13.7 µM) and the MIC (Staphylococcus aureus [12]) was 1 µg/mL (≈ 1.71 µM).
